Measurements from ChEMBL document CHEMBL1121893, “N-Aralkyl substitution of 2-amino-5,6- and -6,7-dihydroxy-1,2,3,4-tetrahydronaphthalenes. 1. Cardiac and pressor/depressor activities” (J Med Chem, 1981).
Active and inactive are the calls of the source. No cut-off for these calls is given here.

Key:
[1] = species on record: Canis familiaris; assay: Cardioselectivity expressed as change in blood pressure for 100% increase in right ventricular contractile force in dogs; assay type: functional, Canis lupus familiaris
Method in brief: (§1)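 Mongrel dogs of either sex, anesthetized with pentobarbital sodium (30 mg/kg iv) and ventilated. Femoral-artery blood pressure, heart rate and right ventricular contractile force were recorded, the force by strain gauge with the muscle stretched to 140% of in situ length. After 30 min equilibration, iv bolus doses in saline with 0.5 mg/mL bisulfite were doubled until contractile force rose 100%. Peak responses were taken.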

[2] = species on record: Canis familiaris; assay: Cardioselectivity expressed as change in blood pressure for 50% increase in right ventricular contractile force in dogs; assay type: functional, Canis lupus familiaris
Method in brief: (§2)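 Mongrel dogs of either sex, pentobarbital sodium anaesthesia (30 mg/kg iv, supplemented as needed), ventilated. Femoral arterial BP recorded, drugs given into a forelimb vein as iv boluses in saline with 0.5 mg/mL sodium bisulfite. Right ventricular CF measured by Walton-Brodie strain gauge. Peak response taken per dose, doses raised in 2-fold steps until CF rose 100%. HR and BP changes read at 50% and 100% CF increase. Means ± SEM.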

[3] = species on record: Canis familiaris; assay: Ionotropic selectivity expressed as change in heart rate for 50 percent increase in right ventricular contractile force in dogs; assay type: functional, Canis lupus familiaris; method in brief: as §2
[4] = species on record: Canis familiaris; assay: Inotropic potency expressed as 100 percent increase in right ventricular contractile force in dogs; assay type: functional, Canis lupus familiaris, Heart right ventricle; method in brief: as §1
[5] = species on record: Canis familiaris; assay: Inotropic potency expressed as 50 percent increase in right ventricular contractile force in dogs; assay type: functional, Canis lupus familiaris, Heart right ventricle; method in brief: as §2
[6] = species on record: Cavia porcellus; assay: (§3) Effective concentration for increasing potency force in guinea pig isolated left atria; assay type: functional
Method in brief: (§4)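 Isolated guinea pig left and right atria, field stimulated with 5 ms pulses and allowed to stabilise 60 min with periodic washing. An isoproterenol cumulative concentration-response curve was run first, tissues washed, then a cumulative curve with the test compound. Force was read in both atria and rate in right atria. Intrinsic activity = maximal response ÷ isoproterenol maximum. EC20 was given where EC50 was not reached. Means ± SE.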

[7] = species on record: Cavia porcellus; assay: (§5) Effective concentration for increasing potency rate in guinea pig isolated right atria; assay type: functional; method in brief: as §4
[8] = species on record: Cavia porcellus; assay: Compound was tested for or relative intrinsic activity in guinea pig isolated atrium left atria; assay type: functional, Cardiac atrium; method in brief: as §4
[9] = species on record: Cavia porcellus; assay: Compound was tested for relative intrinsic activity in guinea pig isolated atrium right atria; assay type: functional, Cardiac atrium; method in brief: as §4
[10] = species on record: Canis familiaris; assay: Ionotropic selectivity expressed as change in heart rate for 100 percent increase in right ventricular contractile force in dogs; assay type: functional, Canis lupus familiaris; method in brief: as §1
[11] = species on record: Cavia porcellus; assay: Effective concentration for increasing potency in guinea pig isolated right atria; assay type: functional; method in brief: as §4
[12] = species on record: Cavia porcellus; assay: as §3; assay type: functional; remark: listed apart in the source
[13] = species on record: Canis familiaris; assay: Cardioselectivity expressed as change in blood pressure for 100% increase in right ventricular contractile force in dogs; CF(100) levels not obtained; assay type: functional, organism-based; details: Canis lupus familiaris; method in brief: as §2
[14] = species on record: Canis familiaris; assay: Ionotropic selectivity expressed as change in heart rate for 100 percent increase in right ventricular contractile force in dogs; CF(100) levels not obtained; assay type: functional, organism-based; details: Canis lupus familiaris; method in brief: as §2
[15] = species on record: Canis familiaris; assay: Inotropic potency expressed as 100 percent increase in right ventricular contractile force in dogs; CF(100) levels not obtained; CF(100) levels not obtained; assay type: functional, organism-based; details: Canis lupus familiaris; Heart right ventricle; method in brief: as §2
[16] = Percentage increase in contractile force was determined by the effect of DMI (desmethylimipramine, 1 mg/kg, iv) at 50 ug/kg
[17] = species on record: Canis familiaris; assay: Inotropic potency expressed as 100 percent increase in right ventricular contractile force in dogs; CF(100) levels not obtained; assay type: functional, organism-based; details: Canis lupus familiaris; Heart right ventricle; method in brief: as §2
[18] = species on record: Canis familiaris; assay: Cardioselectivity expressed as change in blood pressure for 100% increase in right ventricular contractile force in dogs; CF(100) level not obtained; assay type: functional, organism-based; details: Canis lupus familiaris; method in brief: as §2
[19] = species on record: Canis familiaris; assay: Ionotropic selectivity expressed as change in heart rate for 100 percent increase in right ventricular contractile force in dogs; CF(100) level not obtained; assay type: functional, organism-based; details: Canis lupus familiaris; method in brief: as §2
[20] = species on record: Canis familiaris; assay: Inotropic potency expressed as 100 percent increase in right ventricular contractile force in dogs; CF(100) level not obtained; assay type: functional, organism-based; details: Canis lupus familiaris; Heart right ventricle; method in brief: as §2
[21] = species on record: Cavia porcellus; assay: as §5; assay type: functional; remark: listed apart in the source
Method in brief: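 Isolated atria were stabilized 60 min with periodic washing. A cumulative isoproterenol concentration-response curve was run, then washed out. A cumulative curve with the test compound followed. The EC50 was derived, or EC20 where 50% was not reached. Intrinsic activity is the maximal response relative to isoproterenol maximum.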

CC(CCc1ccc(O)cc1)NCCc1ccc(O)c(O)c1 (centres undefined) [DOBUTAMINE]
BP [1]: 4 mmHg | BP [2]: 3 mmHg | HR [3]: 3 beats min-1 | Potency [4]: 13.2 nM/kg | Potency [5]: 4.1 nM/kg | EC50 [6]: 0.15 µM | EC50 [7]: 0.47 µM | RIA [8]: 1.12 | RIA [9]: 0.9 | HR [10]: 17 beats min-1

CC(C)NCC(O)c1ccc(O)c(O)c1 (centres undefined) [ISOPROTERENOL]
BP [1]: -27 mmHg | BP [2]: -17 mmHg | HR [3]: 13 beats min-1 | Potency [4]: 0.35 nM/kg | Potency [5]: 0.11 nM/kg | EC50 [6]: 0.0032 µM | EC50 [7]: 0.0062 µM | RIA [8]: 1 | RIA [9]: 1 | HR [10]: 35 beats min-1

Oc1ccc(CCNC2CCc3cc(O)c(O)cc3C2)cc1O (centres undefined)
BP [1]: 72 mmHg | BP [2]: 50 mmHg | HR [3]: 11 beats min-1 | Potency [4]: 189 nM/kg | Potency [5]: 85 nM/kg | EC50 [6]: 1.5 µM | RIA [8]: 0.84 | RIA [9]: 0.67 | EC50 [11]: 16 µM | HR [10]: 30 beats min-1

CC(CCc1ccc(O)cc1)NC1CCc2cc(O)c(O)cc2C1 (centres undefined)
BP [1]: 60 mmHg | BP [2]: 13 mmHg | HR [3]: -3 beats min-1 | Potency [4]: 410 nM/kg | Potency [5]: 140 nM/kg | RIA [8]: 0.38 | RIA [9]: 0.15 | EC20 [12]: 2.7 µM | EC20 [11]: > 110 µM | HR [10]: 19 beats min-1

NC1CCc2c(ccc(O)c2O)C1 (centres undefined)
BP [13]: inactive | BP [2]: 41 mmHg | HR [14]: inactive | HR [3]: 11 beats min-1 | Potency [15]: inactive | Potency [5]: 410 nM/kg | EC50 [6]: 4.4 µM | EC50 [7]: 38 µM | RIA [8]: 1.05 | RIA [9]: 0.69 | Increase [16]: 18%

NC1CCc2cc(O)c(O)cc2C1 (centres undefined)
BP [1]: 61 mmHg | BP [2]: 29 mmHg | HR [3]: -12 beats min-1 | Potency [4]: 457 nM/kg | Potency [5]: 173 nM/kg | EC50 [6]: 2.5 µM | EC50 [7]: 33 µM | RIA [8]: 1.06 | RIA [9]: 0.61 | HR [10]: 21 beats min-1 | Increase [16]: 5%

CC(Cc1ccc(O)c(O)c1)NC1CCc2c(ccc(O)c2O)C1 (centres undefined)
BP [1]: -54 mmHg | BP [2]: -42 mmHg | HR [3]: 26 beats min-1 | Potency [4]: 20.1 nM/kg | Potency [5]: 7.2 nM/kg | EC50 [6]: 0.25 µM | EC50 [7]: 0.16 µM | RIA [8]: 1.02 | RIA [9]: 0.87 | HR [10]: 40 beats min-1

NCCc1ccc(O)c(O)c1 [DOPAMINE]
BP [1]: -5 mmHg | BP [2]: -15 mmHg | HR [3]: 5 beats min-1 | Potency [4]: 125 nM/kg | Potency [5]: 58.1 nM/kg | EC50 [6]: 1.7 µM | EC50 [7]: 1.5 µM | RIA [8]: 1.15 | RIA [9]: 1 | HR [10]: 12 beats min-1

CC(C)NC1CCc2c(ccc(O)c2O)C1 (centres undefined)
BP [13]: CF(100) levels not obtained | BP [2]: -66 mmHg | HR [14]: CF(100) levels not obtained | HR [3]: 20 beats min-1 | Potency [17]: CF(100) levels not obtained | Potency [5]: 110 nM/kg | EC50 [6]: 21 µM | EC50 [7]: 1.7 µM | RIA [8]: 1.16 | RIA [9]: 0.55

CC(C)NC1CCc2cc(O)c(O)cc2C1 (centres undefined)
BP [18]: CF(100) level not obtained | BP [2]: 46 mmHg | HR [19]: CF(100) level not obtained | HR [3]: 9 beats min-1 | Potency [20]: CF(100) level not obtained | Potency [5]: 1560 nM/kg | EC50 [6]: 49 µM | RIA [8]: 0.78 | RIA [9]: 0.24 | EC20 [11]: 200 µM

CC(CCc1ccc(O)c(O)c1)NC1CCc2cc(O)c(O)cc2C1 (centres undefined)
BP [1]: -11 mmHg | BP [2]: -36 mmHg | HR [3]: 20 beats min-1 | Potency [4]: 109 nM/kg | Potency [5]: 24.6 nM/kg | EC50 [7]: 1.2 µM | RIA [9]: 0.35 | HR [10]: 45 beats min-1

CC(CCc1ccc(O)cc1)NC1CCc2c(ccc(O)c2O)C1 (centres undefined)
BP [1]: -61 mmHg | BP [2]: -51 mmHg | HR [3]: 20 beats min-1 | Potency [4]: 196 nM/kg | Potency [5]: 27.7 nM/kg | EC50 [6]: 0.73 µM | EC50 [7]: 1.8 µM | RIA [8]: 1.11 | RIA [9]: 0.78 | HR [10]: 41 beats min-1

CC(Cc1ccc(O)c(O)c1)NC1CCc2cc(O)c(O)cc2C1 (centres undefined)
BP [2]: -39 mmHg | HR [3]: -5 beats min-1 | Potency [4]: 27 nM/kg | Potency [5]: 11.4 nM/kg | EC50 [6]: 0.28 µM | RIA [8]: 0.95 | RIA [9]: 0.69 | EC50 [11]: 2.2 µM | HR [10]: 4 beats min-1

Oc1cc2c(cc1O)CC(NC1CCc3cc(O)c(O)cc3C1)CC2 (centres undefined)
BP [1]: 84 mmHg | BP [2]: 78 mmHg | HR [3]: 31 beats min-1 | Potency [4]: 2650 nM/kg | Potency [5]: 961 nM/kg | RIA [8]: 0.38 | RIA [9]: 0.08 | EC20 [12]: 2.4 µM | EC20 [21]: > 110 µM | HR [10]: 62 beats min-1
